Source: ChEMBL document CHEMBL3045023, “Design, synthesis, and antiviral activity evaluation of phenanthrene-based antofine derivatives” (2012)

Legend:
Assay type in all cases: functional
[1] = tested on: Tobacco mosaic virus; assay: Antiviral activity against Tobacco mosaic virus (TMV) assessed as inhibition of viral growth at 1 ug/mL; conditions: read-out: GI
[2] = tested on: Tobacco mosaic virus; assay: Antiviral activity against Tobacco mosaic virus (TMV) inoculation on Nicotiana tabacum L. whole leaves assessed as virus infection curative effect at 500 ug/mL measured 3 to 4 days post inoculation
Method in brief: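 Whole N. tabacum L. leaves of the same age were inoculated with TMV (6.0 × 10−3 mg/mL), then washed and dried. Compound was then smeared on the left half and solvent on the right half as control. Local lesions were counted 3–4 days post-inoculation, in triplicate. Inhibition % was calculated from average lesion numbers versus control.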

[3] = tested on: Tobacco mosaic virus; assay: Antiviral activity against Tobacco mosaic virus (TMV) assessed as inhibition of viral growth at 500 ug/mL; conditions: read-out: GI
Method in brief: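 Leaves of 5–6-growth-stage tobacco were rub-inoculated with TMV juice (5.88 × 10−2 μg/mL), then cut into halves along the main vein. One half was immersed in 500 μg/mL compound and the other in double-distilled water, each for 20 min. Halves were cultured at 25 °C for 72 h, with at least 3 replicates. Inhibition % = (control − treated average lesion number)/control × 100.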

[4] = tested on: Tobacco mosaic virus; assay: Antiviral activity against Tobacco mosaic virus (TMV) inoculation on Nicotiana tabacum L. whole leaves assessed as virus infection protective effect at 500 ug/mL measured 3 to 4 days post inoculation
Method in brief: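 On N. tabacum L. leaves of the same age, compound was smeared on the left half and solvent on the right half as control. After 12 h, leaves were dusted with silicon carbide, brush-inoculated with TMV (6 × 10−3 mg/mL), then washed. Local lesions were counted 3–4 days later, in triplicate. Inhibition % was calculated from average lesion numbers versus control.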

[5] = tested on: Tobacco mosaic virus; assay: Antiviral activity against Tobacco mosaic virus (TMV) inoculation on Nicotiana tabacum L. whole leaves assessed as virus inactivation effect at 500 ug/mL measured 3 to 4 days post inoculation
Method in brief: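 TMV was mixed with an equal volume of compound solution for 30 min. The mixture was inoculated on the left half of N. tabacum L. leaves, and virus mixed with solvent on the right half as control. Local lesions were recorded 3–4 days post-inoculation, in triplicate. Inhibition % was calculated from average lesion numbers versus control.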

Row | SMILES | inhibition of growth at 1 µg/mL [1] | Activity [2] | inhibition of growth at 500 µg/mL [3] | Activity [4] | Activity [5]
1 | COc1cc2c3c(c4ccc(O)cc4c2cc1OC)CN1CCC[C@@H]1C3 | 70% |  |  |  | 
2 | COc1ccc2c3c(c4cc(OC)c(OC)cc4c2c1)C[C@H]1CCCN1C3 [(-)-ANTOFINE] | 63% |  |  |  | 
3 | CCN(CC)C(=O)[C@H]1CCCN1Cc1c(Br)c2ccc(OC)c(Br)c2c2cc(OC)c(OC)cc12 |  | 13.3% | 22.4% | 20.3% | 10.4%
4 | COc1cc2cc(CN3CCC[C@H]3CO)c3cc(OC)c(OC)cc3c2cc1OC |  | 23.5% | 15.9% | 25.2% | 17.4%
5 | COc1ccc2c(CN3CCC[C@H]3C(N)=O)c(Br)c3cc(OC)c(OC)cc3c2c1 |  | 5.6% | 0% | 0% | 14.5%
6 | COc1cc2cc(C(=O)N3CCC[C@H]3C(N)=O)c3cc(OC)c(OC)cc3c2cc1OC |  | 23.5% | 27% | 24.3% | 25.3%
7 | COc1cc2c(Br)c(CN3CCC[C@@H]3C(N)=O)c3cc(OC)c(OC)cc3c2cc1OC |  | 12.2% | 10.5% | 15.3% | 0%
8 | COC(=O)[C@@H]1CCCN1C(=O)/C(=C/c1ccc(OC)c(OC)c1)c1ccc(OC)c(OC)c1 |  | 17.2% | 17.5% | 23.6% | 21.1%
9 | COc1cc2cc(CN3C(=O)CC[C@H]3C(=O)O)c3cc(OC)c(OC)cc3c2cc1OC |  | 25.6% | 32.4% | 35.3% | 33.7%
10 | COc1ccc(/C=C(/C(=O)O)c2ccc(OC)c(OC)c2)cc1OC |  | 2.7% | 2.3% | 1.9% | 4.1%
